Calls of active or inactive are those of the source. The rule behind the calls is not given here.
Experiments:
Rattus norvegicus [1] = assay: Toxicity in rat allografted with cytoxan-resistant rat Walker 256 cells intramuscularly assessed as change in body weight at 0.25 mg/kg, qd administered for 5 days; format: organism-based; set-up: dose 0.25 mg/kg, route intramuscular; details: in vivo, im, 120 h
In short: (§1)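 Walker 256 carcinoma solid-tumour system in rats (parent line, or the line resistant to cytoxan). Dosing was one injection per day for 5 days. Toxicity was taken as the average net body-weight change of the treated group minus the average net weight change of the untreated tumour-bearing controls, in grams.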

Rattus norvegicus [2] = assay: Toxicity in rat allografted with cytoxan-resistant rat Walker 256 cells intramuscularly assessed as change in body weight at 2 mg/kg, qd administered for 5 days; format: organism-based; set-up: dose 2 mg/kg, route intramuscular; details: in vivo, im, 120 h; in short: as §1
W256 [3] = assay: Antitumor activity against rat Walker 256 cells intramuscularly allografted in rat assessed as tumor growth inhibition at 2 mg/kg, qd administered for 5 days relative to control; format: functional; details: W256, im, 120 h, route intramuscular, read-out: TGI
In short: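 Walker 256 carcinoma grown as a solid tumour in rats, with one injection daily for 5 days. Response is given as T/C %, the treated-group measure over the untreated-control tumour measure; a smaller value means more activity. Host toxicity is the mean net weight change of treated minus control animals, in grams.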

Rattus norvegicus [4] = assay: Toxicity in rat allografted with rat Walker 256 cells intramuscularly assessed as change in body weight at 2 mg/kg, qd administered for 5 days; format: organism-based; set-up: dose 2 mg/kg, route intramuscular; details: in vivo, im, 120 h; in short: as §1
Rattus norvegicus [5] = assay: Toxicity in rat allografted with rat Walker 256 cells intramuscularly assessed as change in body weight at 0.031 mg/kg, qd administered for 5 days; format: organism-based; set-up: dose 0.031 mg/kg, route intramuscular; details: in vivo, im, 120 h; in short: as §1
Rattus norvegicus [6] = species: Rattus norvegicus; assay: Toxicity in Wistar-Furth rat assessed as decrease in mature spermatocytes measured for 24 hrs; format: organism-based; details: in vivo
In short: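 Wistar-Furth rats were injected daily for 5 days at the antifertility-study doses of 1 or 5 mg/kg, depending on agent. Testes or ovaries were taken at sacrifice after 1, 3 or 24 h. Cryostat frozen sections were fixed in 95% alcohol for 10 min and stained with acridine orange (DNA green, RNA red). Results were compared with untreated controls.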

W256 [7] = assay: Antitumor activity against rat Walker 256 cells intramuscularly allografted in rat assessed as tumor growth inhibition at 0.5 mg/kg, qd administered for 5 days relative to control; format: functional; details: W256, im, 120 h, route intramuscular, read-out: TGI
In short: (§2)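 Dosed once daily for 5 days. Response is tumor progression in treated (T) versus untreated control (C) animals, expressed as T/C percentage. Host weight change is reported as the average net weight change of the test group minus that of the controls, in grams.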

Rattus norvegicus [8] = assay: Toxicity in rat allografted with cytoxan-resistant rat Walker 256 cells intramuscularly assessed as change in body weight at 1 mg/kg, qd administered for 5 days; format: organism-based; set-up: dose 1 mg/kg, route intramuscular; details: in vivo, im, 120 h; in short: as §1
Musca domestica = assay: Toxicity in male house fly assessed as lowest dose required to cause complete sterility administered in sugar; format: organism-based; details: in vivo, po
W256 [9] = assay: Antitumor activity against rat Walker 256 cells intramuscularly allografted in rat assessed as tumor growth inhibition at 0.25 mg/kg, qd administered for 5 days relative to control; format: functional; details: W256, im, 120 h, route intramuscular, read-out: TGI; in short: as §2
W256 [10] = assay: Antitumor activity against rat Walker 256 cells intramuscularly allografted in rat assessed as survival rate at 0.031 mg/kg, qd administered for 5 days; format: functional, organism-based; set-up: dose 0.031 mg/kg
In short: (§3)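 Rats bearing Walker 256 carcinoma as a solid tumor; lines 1-8 use a cytoxan-resistant Walker 256 subline. Dosed once daily for 5 days. Treated (T) and untreated control (C) groups are compared, and the response is given as T/C percentage, reflecting increase in survival time. Host weight change is the average weight change of the test group minus that of the controls, in grams.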

Rattus norvegicus [11] = assay: Toxicity in rat allografted with cytoxan-resistant rat Walker 256 cells intramuscularly assessed as change in body weight at 0.12 mg/kg, qd administered for 5 days; format: organism-based; set-up: dose 0.12 mg/kg, route intramuscular; details: in vivo, im, 120 h
In short: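 Cytoxan-resistant Walker 256 solid tumour in rats, one injection daily for 5 days. Toxicity is the average net body-weight change of the treated group minus that of the untreated controls, in grams.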

W256 [12] = assay: Antitumor activity against cytoxan-resistant rat Walker 256 cells intramuscularly allografted in rat assessed as tumor growth inhibition at 2 mg/kg, qd administered for 5 days relative to control; format: functional; details: W256, im, 120 h, route intramuscular, read-out: TGI; in short: as §2
Rattus norvegicus [13] = assay: Toxicity in rat allografted with rat Walker 256 cells intramuscularly assessed as change in body weight at 0.062 mg/kg, qd administered for 5 days; format: organism-based; set-up: dose 0.062 mg/kg, route intramuscular; details: in vivo, im, 120 h; in short: as §1
W256 [14] = assay: Antitumor activity against cytoxan-resistant rat Walker 256 cells intramuscularly allografted in rat assessed as tumor growth inhibition at 0.25 mg/kg, qd administered for 5 days relative to control; format: functional; details: W256, im, 120 h, route intramuscular, read-out: TGI; in short: as §2
W256 [15] = assay: Antitumor activity against rat Walker 256 cells intramuscularly allografted in rat assessed as tumor growth inhibition at 0.031 mg/kg, qd administered for 5 days relative to control; format: functional; details: W256, im, 120 h, route intramuscular, read-out: TGI; in short: as §2
Rattus norvegicus [16] = assay: Toxicity in rat allografted with rat Walker 256 cells intramuscularly assessed as change in body weight at 1 mg/kg, qd administered for 5 days; format: organism-based; set-up: dose 1 mg/kg, route intramuscular; details: in vivo, im, 120 h; in short: as §1
W256 [17] = assay: Antitumor activity against cytoxan-resistant rat Walker 256 cells intramuscularly allografted in rat assessed as survival rate at 0.5 mg/kg, qd administered for 5 days; format: functional, organism-based; set-up: dose 0.5 mg/kg; in short: as §3
W256 [18] = assay: Antitumor activity against cytoxan-resistant rat Walker 256 cells intramuscularly allografted in rat assessed as tumor growth inhibition at 0.12 mg/kg, qd administered for 5 days relative to control; format: functional; details: W256, im, 120 h, route intramuscular, read-out: TGI; in short: as §2
W256 [19] = assay: Antitumor activity against rat Walker 256 cells intramuscularly allografted in rat assessed as survival rate at 0.25 mg/kg, qd administered for 5 days; format: functional, organism-based; set-up: dose 0.25 mg/kg; in short: as §3
W256 [20] = assay: Antitumor activity against cytoxan-resistant rat Walker 256 cells intramuscularly allografted in rat assessed as tumor growth inhibition at 0.5 mg/kg, qd administered for 5 days relative to control; format: functional; details: W256, im, 120 h, route intramuscular, read-out: TGI; in short: as §2

Work on `C=CCN(CC=C)P(=O)(N1CC1)N1CC1` yielded an Activity (Rattus norvegicus [1]) of 0 g, an Activity (Rattus norvegicus [2]) of -2 g and an inhibition in vivo at 2 mg/kg (W256 [3]) of 0%. For the same compound, the Activity (Rattus norvegicus [4]) was -44 g, the Activity (Rattus norvegicus [5]) was 0 g and the Activity (Rattus norvegicus [6]) was “Non-toxic”. For the same compound, the inhibition in vivo at 0.5 mg/kg (W256 [7]) was 0%, the Activity (Rattus norvegicus [8]) was -13 g and the Activity (Musca domestica) was 0.05%. The inhibition in vivo at 0.25 mg/kg (W256 [9]) was 0%, the Activity (W256 [10]) was “Active” and the Activity (Rattus norvegicus [11]) was -14 g. It also gave an inhibition in vivo at 2 mg/kg (W256 [12]) of 9%, an Activity (Rattus norvegicus [13]) of -5 g and an inhibition in vivo at 0.25 mg/kg (W256 [14]) of 60%. For the same compound, the inhibition in vivo at 0.031 mg/kg (W256 [15]) was 24%, the Activity (Rattus norvegicus [16]) was -26 g and the Activity (W256 [17]) was “Active”. For the same compound, the inhibition in vivo at 0.12 mg/kg (W256 [18]) was 98%, the Activity (W256 [19]) was “Active” and the inhibition in vivo at 0.5 mg/kg (W256 [20]) was 58%.

— ChEMBL document CHEMBL3272018, “Synthesis of aziridinylallylaminophosphine oxides and sulfides as potential adjuvant cancer chemotherapeutic agents” (J Med Chem, 1976)
